Data set [1] is described as follows: Half life in mouse liver microsomes. Format: ADME. (In general: Microsomes from liver hold many membrane-bound enzymes, among them those of drug oxidation.)
Data set [2] deals with T1, Glucose-dependent insulinotropic receptor (Rattus norvegicus, UniProt Q7TQN8).
T1 sequence (Q7TQN8 whole entry): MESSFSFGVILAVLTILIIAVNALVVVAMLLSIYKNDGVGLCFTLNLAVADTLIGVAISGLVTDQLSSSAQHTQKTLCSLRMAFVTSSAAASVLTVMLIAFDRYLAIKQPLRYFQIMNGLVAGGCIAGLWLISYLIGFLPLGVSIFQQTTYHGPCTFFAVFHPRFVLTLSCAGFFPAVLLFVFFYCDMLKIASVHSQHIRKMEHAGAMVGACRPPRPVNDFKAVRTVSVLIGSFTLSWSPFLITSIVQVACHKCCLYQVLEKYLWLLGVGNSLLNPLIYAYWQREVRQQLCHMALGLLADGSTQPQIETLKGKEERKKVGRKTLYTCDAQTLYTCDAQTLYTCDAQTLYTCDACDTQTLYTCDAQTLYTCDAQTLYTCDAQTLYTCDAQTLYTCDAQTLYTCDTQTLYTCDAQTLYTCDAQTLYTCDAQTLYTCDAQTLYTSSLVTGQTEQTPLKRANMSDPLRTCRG
Nature of the data set: Agonist activity at rat GPR119 by HTRF cAMP assay. Format: functional.

For data set [3], the target named is T2, Glucose-dependent insulinotropic receptor (Homo sapiens) (UniProt Q8TDV5).
T2 sequence (whole entry): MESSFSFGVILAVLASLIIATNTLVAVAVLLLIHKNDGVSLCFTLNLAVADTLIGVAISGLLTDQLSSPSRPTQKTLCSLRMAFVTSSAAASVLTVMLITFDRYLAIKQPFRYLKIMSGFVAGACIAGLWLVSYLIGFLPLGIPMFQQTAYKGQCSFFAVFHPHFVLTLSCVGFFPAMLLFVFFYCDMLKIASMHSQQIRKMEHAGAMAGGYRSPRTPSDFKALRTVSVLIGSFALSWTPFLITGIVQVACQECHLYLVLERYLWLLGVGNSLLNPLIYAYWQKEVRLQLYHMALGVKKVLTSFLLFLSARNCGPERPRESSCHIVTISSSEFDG
In words: Agonist activity at human GPR119 by HTRF cAMP assay relative to AR231453. It is filed as functional.

The target of data set [4] is T3, Glucose-dependent insulinotropic receptor (Homo sapiens, UniProt Q8TDV5).
T3 sequence (Q8TDV5 whole entry): T2 sequence (whole entry)
In words: Agonist activity at human GPR119 by HTRF cAMP assay. Format: functional.

Data set [5] can be described thus: Half life in human liver microsomes. Format: ADME.
A short description of data set [6]: Half life in rat liver microsomes. It is filed as ADME.
The target in data set [7] is T4, Glucose-dependent insulinotropic receptor (Rattus norvegicus) (UniProt Q7TQN8).
T4 sequence (whole entry): T1 sequence (Q7TQN8 whole entry)
Nature of the data set: Agonist activity at rat GPR119 by HTRF cAMP assay relative to AR231453. It is filed as functional.

In data set [8] the test system is Mus musculus. In words: Antidiabetic activity in normoglycemic 129SVE mouse assessed as […] administered 30 mins prior to glucose challenge measured over 120 mins by OGTT. Format: functional, organism-based.
Data set [9] deals with T3, Glucose-dependent insulinotropic receptor. Nature of the data set: Agonist activity at human GPR119 by serum shift assay. In a few lines:
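HTRF cAMP read-out with cells plated overnight; growth medium swapped for fetal bovine serum-containing medium. Compounds serially diluted in DMSO, then in PBS with IBMX and 0.1% BSA to 2× concentration (1% DMSO) before addition. Potency compared with and without serum.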

The subject of data set [10] is Rattus norvegicus. Nature of the data set: Antidiabetic activity in Zucker diabetic fatty rat assessed as suppression of plasma glucose AUC at 3 mg/kg administered 60 mins prior to glucose challenge by OGTT relative to vehicle-treated control. It is filed as functional.
Data set [11] relates to Mus musculus. In words: Antidiabetic activity in normoglycemic 129SVE mouse assessed as suppression of plasma glucose AUC at 3 mg/kg, po administered 30 mins prior to glucose challenge measured over 120 mins by OGTT. Format: functional, organism-based.
The species entered for data set [12] is Rattus norvegicus. In words: Toxicity in rat assessed as physical mobility impairment. It is filed as organism-based. To be noted: in vivo.
Data set [13] concerns Mus musculus. Nature of the data set: In vivo activation of GPR119 in normoglycemic 129SVE mouse assessed as increase in GIP level in plasma at 30 mg/kg, po measured after 45 mins relative to vehicle-treated control. Format: functional, organism-based. Put shortly:
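Normoglycemic male 129SVE mice dosed orally (3 and 30 mg/kg); plasma GIP measured 45 min after dosing versus vehicle-treated controls; AR231453 at 30 mg/kg as reference agonist.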

Active and inactive are the calls of the source. The calls are words filed in the database; no cut-off is given here.

On to `C[C@H](OC(=O)N1CCC(O[C@H]2CC[C@H](Oc3cnc(S(C)(=O)=O)cn3)CC2)CC1)C(F)(F)F`, for which the half-life in data set [1], in data set [5] and in data set [6] was greater than 1 h in each case. Also, the EC50 (commonly the concentration needed to bring the measured effect to its halfway point) in data set [2] was found to be 49.9 nM; in [4], 4.8 nM; in data set [9], 53 nM. Further, the maximal response (Emax) (as a rule, the maximal effect, on the per cent scale that the assay sets) in [3] came to 112%; in data set [7], 125%. Besides, the outcome in the data set with Mus musculus [8] was inactive.

Take `N[C@@H](CC(=O)N1CCn2c(nnc2C(F)(F)F)C1)Cc1cc(F)c(F)cc1F` [SITAGLIPTIN]: in the data set with Rattus norvegicus [10], the Activity is 57%. Moreover, the result in the data set on Mus musculus [11] was Active.

Consider `CS(=O)(=O)c1cnc(O[C@H]2CC[C@H](OC3CCN(C(=O)OC(C(F)(F)F)C(F)(F)F)CC3)CC2)cn1`, for which the half-life in [1], in data set [5] and in data set [6] was greater than 1 h each time. The EC50 in [2] amounted to 10.9 nM; in data set [4] it was 1.2 nM; in data set [9], 45.2 nM. Besides, the maximal response (Emax) was determined as 104% in data set [3] and 121% in [7]. For the same compound, the Activity result in the data set listed under Rattus norvegicus [12] is recorded as “Dose-dependent effect”.

For `CC(C)c1noc(C2CCN(c3ncnc(Nc4ccc(S(C)(=O)=O)cc4F)c3[N+](=O)[O-])CC2)n1`, in the data set with Mus musculus [13], the result was Active.

(Values after ChEMBL document CHEMBL3596131, “Discovery of a novel trans-1,4-dioxycyclohexane GPR119 agonist series” (Bioorg Med Chem Lett, 2015).)
